From PubChem BioAssay
DDE Tn6 FP inh: disrupts Tn6 cyclic peptide binding to fibrin D-Dimer-E complex. P02675. Fibrin DD(E) TRITC-Tn6 fluorescence polarization displacement. inhibition, % at 8.3 µM. hit rate 0.21% among 370,000. AID 720509;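 active = inhibition above a per-campaign cutoff: mean of compounds within control limits plus 3 SD, cut at about 15% in these data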
Tn7 DDE FP: inhibitors of Tn7 peptide binding to human fibrin DD(E). FP displacement of FITC-Tn7 peptide from fibrin DD(E); 0% = median of compound wells per plate. inhibition, % at 8.3 µM. hit rate 0.13% among 370,000. AID 720508;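 active = inhibition above the mean of compounds falling within the control limits plus 3 SD of them, cut at about 14% in these data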
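Assay system: Fibrin-DD(E) protein isolated from polymerized human fibrin clots; read-out basis: percent inhibition; medium: Tris/NaCl/CaCl2 buffer, pH 7.8; signal: FP measurement; incubation: 10 min plus 3 h, room temperature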
DAGLB inh: blocks human DAGLB lipase activity. inhibition, % at 5.17 µM. AID 504411. hit rate 0.059% among 340,000. HEK293T DAGLB membrane lysate, EnzChek fluorogenic substrate; in the data active = inhibition above about 34%
Target sequence (Q8NCG7 whole entry, looked up): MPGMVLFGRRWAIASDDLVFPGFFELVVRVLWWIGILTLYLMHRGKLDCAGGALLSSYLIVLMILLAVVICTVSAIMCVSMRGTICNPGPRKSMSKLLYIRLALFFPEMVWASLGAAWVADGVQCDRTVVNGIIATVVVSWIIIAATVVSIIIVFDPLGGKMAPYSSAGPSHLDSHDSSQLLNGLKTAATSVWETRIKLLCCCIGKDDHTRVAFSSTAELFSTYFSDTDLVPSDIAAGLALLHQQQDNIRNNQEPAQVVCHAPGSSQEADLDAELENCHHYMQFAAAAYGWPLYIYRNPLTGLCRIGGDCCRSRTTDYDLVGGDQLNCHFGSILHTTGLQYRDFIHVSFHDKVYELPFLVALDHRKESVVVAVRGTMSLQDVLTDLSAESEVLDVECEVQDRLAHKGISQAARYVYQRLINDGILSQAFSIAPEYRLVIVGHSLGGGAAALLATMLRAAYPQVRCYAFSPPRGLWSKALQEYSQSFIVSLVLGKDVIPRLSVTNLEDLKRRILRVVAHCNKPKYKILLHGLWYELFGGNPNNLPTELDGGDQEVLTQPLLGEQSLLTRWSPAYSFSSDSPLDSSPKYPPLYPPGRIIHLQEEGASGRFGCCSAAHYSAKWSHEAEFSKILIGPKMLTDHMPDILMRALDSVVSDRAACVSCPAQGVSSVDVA
PolyA inh: inhibitors of polyadenylation in S. cerevisiae. S. cerevisiae SKY197-pL101 polyadenylation reporter, beta-gal luminescence; efflux-impaired pdr1/pdr3 knockout yeast; score 100 = 6 SD above DMSO. activity score, % at 12 µM. hit rate 0.02% among 300,000. AID 1875;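 active = lowest replicate activity score at least 50, where 100 means six control SD above control mean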;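 note: yeast exposed to compound for 9 h at 30 °C; higher score means more reporter readthrough which indicates perturbed polyadenylation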
SKN-1 inh: C. elegans SKN-1 inhibition. C. elegans VP596 Pgst-4::GFP/RFP ratio, acrylamide-induced, 24 h. inhibition, % at 21.8 µM. hit rate 0.49% among 360,000. AID 624304;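 active = interference check ratio from 0.5 to 1.5 plus GFP to RFP signal ratio inhibition reaching or exceeding a fixed threshold, cut at about 30% in these data, passing the limit was not always enough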
MT1-MMP act inh: inhibitors of human MT1-MMP activation; HT1080 RFP-PRO-GFP cells, GFP/RFP ratio fluorescence, overnight; percent of plate control window, DMSO zero; GFP/RFP ratio change, % at 20 µM; hit rate 0.061% among 360,000;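 active = GFP/RFP ratio change of at least 30% with cell ATP level not reduced by more than half and red fluorescence within 50% of control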
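Test system: HT1080 RFP-PRO-GFP cells; Benchmarks: DMSO and RFP-L50D-GFP cell wells; Timing: cells overnight before dosing, compound overnight, 37 °C, 5% CO2; Compound: one 20 µM compound dose with 1% DMSO; Read-out: GFP/RFP fluorescence ratio.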
A number is an active result; 0 = inactive; - = not tested or not shown. The list is not random: actives were taken first. Their share in the collection is about 0.9%.

SMILES	DDE Tn6 FP inh	Tn7 DDE FP	DAGLB inh	PolyA inh	SKN-1 inh	MT1-MMP act inh
CCCNC(=O)CN(C)S(=O)(=O)c1ccc(F)cc1	0	0	0	0	0	0
CCC(=O)N1CCN(c2nc3ccc(Br)cc3s2)CC1	0	0	0	0	43	0
CC(=O)c1cccc(NC(=O)N2CCCC2C(=O)Nc2c(C)cccc2C)c1 (centres undefined)	0	0	0	0	37	0
C[C@@H]1CN([C@H](C)CO)C(=O)c2c(c3ccccc3n2C)-c2ccccc2CO[C@@H]1CN(C)C(=O)Nc1ccccc1C(F)(F)F	0	0	0	-	0	0
Cc1ccc2nc(NC(=O)c3ccco3)sc2c1	0	0	0	0	45	0
COCCn1c(SCC(=O)Nc2cccc(C)c2)nnc1C(C)C	0	0	0	0	37	0
CCOC(=O)c1ccccc1NC(=O)Cc1ccccc1OC	0	0	0	0	50	0
CCOC(=O)C(CSCC(=O)c1ccc(Cl)cc1Cl)NC(=O)OC(C)(C)C (centres undefined)	0	0	0	0	36	0
CCCCc1cc(=O)oc2c3c(cc(OCC(=O)NCCCO)c12)OC(C)(C)CC3	0	0	0	0	0	0
CCCNC(=O)c1ccc2c(c1)C1C3CCC(C3)C1C(c1ccccc1)N2 (centres undefined)	0	0	0	0	48	0
O=C(O)Cn1nc(-c2ccc(F)cc2)oc1=O	0	0	0	0	0	0
CC(=O)Nc1ccc(S(=O)(=O)N2CCC(c3nc4ccccc4[nH]3)CC2)cc1	0	0	0	0	0	0
N/C(=N\OC(=O)c1ccoc1)c1ccc(Br)cc1	0	0	0	0	63	0
CCCC1CCC2(CC1)CCC2OC(=O)Nc1ccccc1C (centres undefined)	0	0	-	-	-	-
Cc1ccccc1C(=O)Nc1ccnn1C1CCN(Cc2ccc(CO)o2)CC1	0	0	0	0	0	0
Nc1nc(-c2ccccc2)c(-c2ccccc2)s1	0	0	0	0	0	0
CCOC(OCC)P(=O)(CNC(c1ccccc1)(c1ccccc1)c1ccccc1)OCC (centres undefined)	0	0	-	-	-	-
O=C(NC1CCCCN(Cc2cccc(Cl)c2)C1=O)C1CCCCC1 (centres undefined)	0	0	-	-	-	-
Nc1nc2c(c(=O)[nH]1)CN(Cc1ccccc1)CC2	0	0	0	0	0	0
CC(C)(C)NC(=O)c1ccc2c(c1)C1C3CCC(C3)C1C(c1ccccc1)N2 (centres undefined)	0	0	0	0	0	0
CCCCC(=O)N1CCN(c2nc3ccc(F)cc3s2)CC1	0	0	0	0	0	0
O=S(=O)(Nc1ccc(C(F)(F)F)cc1)c1cnc[nH]1	0	0	0	0	38	0
O=C1/C(=C\c2cccs2)SC(=S)N1C1CCS(=O)(=O)C1 (centres undefined)	0	0	0	0	39	0
Cc1cccc(Cn2c(Sc3nc(C)cs3)nc3c2c(=O)[nH]c(=O)n3C)c1	0	0	0	0	40	0
O=C(N/N=C\c1ccncc1)c1ccc(Br)s1	0	0	0	0	41	0
SMILES	DDE Tn6 FP inh	Tn7 DDE FP	DAGLB inh	PolyA inh	SKN-1 inh	MT1-MMP act inh
COc1ccc(OC)c(C(=O)C2COC(=O)C2)c1 (centres undefined)	0	0	0	0	37	0
O=C(CSc1nc(O)cc(=O)[nH]1)Nc1ccc2c(c1)CCC2	0	0	0	0	46	0
Cc1cc(N2CCN(C(=O)Oc3ccc(C(F)(F)F)cc3)CC2)c2ccccc2n1	0	0	-	-	-	-
Cc1nn2c(-c3ccc(S(=O)(=O)N4CCN(CCO)CC4)o3)nnc2c2ccccc12	0	0	0	0	0	0
CCc1cccc(C)c1NC(=S)NCc1ccc2c(c1)cc(C)n2C	0	0	0	0	97	0
CN1CCCN(C(=O)C2CCN(c3ncnc4c3sc3cccc(F)c34)CC2)CC1	0	0	-	-	-	-
c1ccc(-c2cnc(-c3ccccc3)nn2)cc1	0	0	0	0	52	0
CCOC(=O)NCc1ccc2c(c1)cc(C)n2C	0	0	0	0	52	0
CC(=O)N(/N=C1\Sc2ccccc2C1=O)c1ccc(C)cc1C	0	0	0	0	43	0
CC1CCN(S(=O)(=O)c2ccc(NC(=O)Cn3nnc(-c4ccccc4)n3)cc2)CC1	19	0	0	0	0	0
COc1ccc(CC(=O)NCc2ccc3c(c2)cc(C)n3C)cc1	0	0	0	0	50	-
COc1ccc(C(O)CNc2ccc(C)cc2)cc1 (centres undefined)	0	0	0	0	36	0
CCOC(=O)[C@]12CCCC3=C1N(CCC3)C(=O)[C@@H](CC(=O)NCCCCc1ccccc1)C2	0	0	-	-	-	-
CNC(=O)c1c(NC(=O)c2ccc(N3C(=O)CCC3=O)cc2)sc2c1CCC(C)C2 (centres undefined)	0	0	0	0	41	0
N/C(=N\OC(=O)c1ccco1)c1cccc(Br)c1	0	0	0	0	57	0
O=C(NCc1ccc(C(F)(F)F)cc1)O[C@H]1CC[C@@]23CCCN2C(=O)CCC[C@H]3C1	0	0	-	-	-	-
Cc1ccc(CN2CCC(n3nccc3NC(=O)c3ccccc3C)CC2)o1	0	0	0	0	36	0
Cc1c(NC(=O)CSc2ccc3c(c2)OCCO3)c(=O)n(-c2ccccc2)n1C	0	0	0	0	44	0
O=C(CSc1nnc(COc2ccccc2)n1-c1ccc(Cl)cc1)Nc1ccc(OCc2ccccc2)cc1	0	0	-	-	-	-
CC(C)NC(=O)CN(C)S(=O)(=O)c1ccc(F)cc1	0	0	0	0	36	0
COC(=O)C1CN(Cc2ccc(Cl)cc2)CCS(=O)(=O)N1Cc1cn(Cc2ccc(OC)cc2)nn1 (centres undefined)	0	0	-	-	-	-
N/C(=N\OC(=O)c1ccc(Br)o1)c1cccnc1	0	0	0	0	42	0
Cc1cc(C)n(-c2nc3ccccc3c(=O)n2OCC(=O)N(C)C)n1	0	0	0	0	0	0
COC(=O)c1ccc(C(=O)OC)c(NC(=O)CSc2n[nH]c(N)n2)c1	0	0	0	-	0	0
CC(=NNC(=O)CSc1nnc(-c2ccccc2)n1-c1ccccc1)c1ccc2ccccc2c1	0	0	-	-	-	-
SMILES	DDE Tn6 FP inh	Tn7 DDE FP	DAGLB inh	PolyA inh	SKN-1 inh	MT1-MMP act inh
CC1(C(=O)Nc2cnc3ccccc3c2)CCN1C(=O)c1ccccc1CCc1ccccc1 (centres undefined)	0	0	-	-	39	0
CCOC(=O)CSCC(NC(=O)OC(C)(C)C)C(=O)OCC (centres undefined)	0	0	0	0	0	0
O=C(O)CN1C(=O)NC2(CCCc3ccccc32)C1=O (centres undefined)	0	0	0	0	0	0
CCOC(=O)[C@]12CCCC=C1N(Cc1ccc(OC)cc1)C(=O)[C@@H]2CC(=O)N1CCSCC1	0	0	-	-	-	-
CC(=O)N(/N=C1\Sc2ccccc2C1=O)c1ccccc1	0	0	0	-	0	0
COc1ccc2nc(NC(C)=O)sc2c1	0	0	0	0	0	0
